Values after ≈ are worked out from the molar mass of the structure shown.
Key:
[1] = test system: Mycobacterium tuberculosis; assay: Antimicrobial activity against Mycobacterium tuberculosis H37Rv ATCC 27294 expressing luciferase reporter gene assessed as growth inhibition at 0.1 uM after 6 days by luminometry relative to control; type: functional; details: H37Rv ATCC 27294, 144 h, read-out: GI
Method in brief: (§1)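 Single-concentration screen of the luminescent H37Rv reporter strain in 7H9-10% FCS, inoculated at 50,000 RLU/ml, 6 days at 37 °C. Luminescence was read after n-decanal addition. Percent inhibition is versus the untreated culture, as the mean of triplicate cultures.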

[2] = test system: Mycobacterium tuberculosis; assay: Antimicrobial activity against Mycobacterium tuberculosis H37Rv ATCC 27294 expressing luciferase reporter gene assessed as growth inhibition at 1 uM after 6 days by luminometry relative to control; type: functional; details: H37Rv ATCC 27294, 144 h, read-out: GI; method in brief: as §1
[3] = test system: Mycobacterium tuberculosis; assay: Antimicrobial activity against Mycobacterium tuberculosis H37Rv ATCC 27294 expressing luciferase reporter gene assessed as growth inhibition at 10 uM after 6 days by luminometry relative to control; type: functional; details: H37Rv ATCC 27294, 144 h, read-out: GI; method in brief: as §1
Mycobacterium ulcerans = assay: Antimicrobial activity against Mycobacterium ulcerans 1615 expressing luciferase reporter gene assessed as growth inhibition after 6 days by luminometry; type: functional; details: Mycobacterium ulcerans, 1615, 144 h
Method in brief: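 Luminescent M. ulcerans 1615 carrying pSMT1 luciferase plasmid, grown at 32 °C in 7H9 with 10% OADC and 0.2% glycerol. Serial dilutions from 10 mM DMSO stocks in 7H9 + 10% FCS; bacteria dosed at 50,000 RLU/ml, triplicate wells. After 6 days, light read over 10 s following 1% n-decanal in ethanol. GI50 taken at 50% growth reduction versus untreated culture.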

[4] = Antimicrobial activity against Mycobacterium avium subsp. avium ATCC 19698 expressing luciferase reporter gene assessed as growth inhibition after 6 days by luminometry; type: functional; details: ATCC 19698, 144 h
[5] = test system: Mycobacterium avium subsp. paratuberculosis; assay: Antimicrobial activity against Mycobacterium avium subsp. paratuberculosis ATCC 15769 expressing luciferase reporter gene assessed as growth inhibition after 6 days by luminometry; type: functional; details: ATCC 15769, 144 h
[6] = test system: Mycobacterium tuberculosis; assay: Antimicrobial activity against Mycobacterium tuberculosis H37Rv ATCC 27294 expressing luciferase reporter gene infected in mouse J774 macrophages assessed as intracellular growth inhibition at 0.5 uM after 4 days by luminometry relative to untreated control; type: functional; details: H37Rv ATCC 27294, J774, 96 h, read-out: GI
Method in brief: (§2)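 J774.A1 murine macrophages were seeded at 40,000 cells/well, recovered overnight and infected with luminescent H37Rv. From 24 h post-infection, cells were treated for 4 days in DMEM with penicillin and fungizone, without gentamicin. Growth was read by luminescence after 1% n-decanal and expressed as percent inhibition versus untreated, in triplicate. Macrophage viability was checked by trypan blue.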

[7] = test system: Mycobacterium tuberculosis; assay: Antimicrobial activity against Mycobacterium tuberculosis H37Rv ATCC 27294 expressing luciferase reporter gene infected in mouse J774 macrophages assessed as intracellular growth inhibition at 1 uM after 4 days by luminometry relative to untreated control; type: functional; details: H37Rv ATCC 27294, J774, 96 h, read-out: GI; method in brief: as §2
[8] = test system: Mycobacterium tuberculosis; assay: Antimicrobial activity against Mycobacterium tuberculosis H37Rv ATCC 27294 expressing luciferase reporter gene infected in mouse J774 macrophages assessed as intracellular growth inhibition at 2 uM after 4 days by luminometry relative to untreated control; type: functional; details: H37Rv ATCC 27294, J774, 96 h, read-out: GI; method in brief: as §2
[9] = Therapeutic index, ratio of IC50 for human HepG2/C3A cells to GI50 for Mycobacterium tuberculosis H37Rv ATCC 27294; type: cell-based; details: read-out: TI
Method in brief: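 TI is NI50/GI50. NI50 came from a neutral red uptake assay in C3A hepatocytes (40,000 cells/well, 24 h exposure at 37 °C, 3 h dye, OD 530 nm with 620 nm reference): the concentration reducing dye uptake by 50%. GI50 came from the 6-day luminescent H37Rv assay.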

[10] = Cytotoxicity against human HepG2/C3A cells after 24 hrs by neutral red dye uptake assay; type: cell-based
[11] = test system: Mycobacterium tuberculosis; assay: Antimicrobial activity against Mycobacterium tuberculosis H37Rv ATCC 27294 expressing luciferase reporter gene assessed as growth inhibition after 6 days by luminometry; type: functional; details: H37Rv ATCC 27294, 144 h
Method in brief: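 Luminescent H37Rv (pSMT1, V. harveyi luciferase) was declumped by filtration, adjusted to 50,000 RLU/ml in 7H9-10% FCS, and exposed to serial compound dilutions in triplicate for 6 days at 37 °C. Light was read for 10 s after adding 1% n-decanal. GI50 is the concentration giving 50% growth reduction versus untreated culture.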

[12] = test system: Mycobacterium tuberculosis; assay: Antimicrobial activity against Mycobacterium tuberculosis H37Rv ATCC 27294 expressing luciferase reporter gene assessed as reduction in bacterial count after 6 days by luminometry; type: functional; details: H37Rv ATCC 27294, 144 h
Method in brief: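 MIC by serial dilution in the 6-day luminescent H37Rv assay (7H9-10% FCS, 50,000 RLU/ml inoculum, triplicate wells, n-decanal read-out). MIC is the concentration giving at least one log10 reduction in signal versus the untreated control.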

[13] = test system: Mycobacterium intracellulare; assay: Antimicrobial activity against Mycobacterium intracellulare; type: functional

SMILES | inhibition of growth at 0.1 µM [1] [%] | inhibition of growth at 1 µM [2] [%] | inhibition of growth at 10 µM [3] [%] | GI50 (Mycobacterium ulcerans) [µM] | GI50 [4] [µM] | GI50 [5] [µM] | inhibition of growth at 0.5 µM [6] [%] | inhibition of growth at 1 µM [7] [%] | inhibition of growth at 2 µM [8] [%] | selectivity ratio [9] | IC50 [10] [µM] | GI50 [11] [µM] | MIC90 [12] [µM] | MIC [13] [µg/mL]
Cc1nc(-c2ccc(F)cc2)cc2c1C(=O)c1ccccc1C2=O | 41 | 68 | 100 |  |  |  |  |  |  |  |  |  |  | 
Cc1nccc2c1C(=O)c1ccccc1C2=O | 10 | 22 | 58 |  |  |  |  |  |  |  |  |  |  | 
O=C1c2ccccc2C(=O)c2c(O)cc(-c3ccccc3)cc21 | 15 | 88 | 100 | 12.6 | 5.02 | 4.71 | 36.6 | 49 | 68.3 | 12.6 | 10.8 | 0.86 | 2.12 (≈ 0.637 µg/mL) | 
Cc1ccc(-c2cc(O)c3c(c2)C(=O)c2ccccc2C3=O)cc1 | 21 | 35 | 98 |  |  |  |  |  |  |  |  |  |  | 
CCOc1nc2c3c(ncc(Br)c3c1Br)-c1ccccc1C2=O |  |  |  |  |  |  |  |  |  |  |  |  |  | 25 (≈ 57.6 µM)
Cc1cncc2c1C(=O)c1ccccc1C2=O | < 10 | 11 | 48 |  |  |  |  |  |  |  |  |  |  | 
CN(C)/C=C/c1cncc2c1C(=O)c1ccccc1C2=O | < 10 | 17 | 53 |  |  |  |  |  |  |  |  |  |  | 
O=C1c2ccccc2-c2nccc3cncc1c23 | 11 | 25 | 62 |  |  |  |  |  |  |  |  |  |  | 
Cc1nc(-c2ccccc2)cc2c1C(=O)c1ccccc1C2=O | 21 | 66 | 98 |  |  |  |  |  |  |  |  |  |  | 
COc1ccc(-c2cc3c(c(C)n2)C(=O)c2ccccc2C3=O)cc1 | 32 | 70 | 100 |  |  |  |  |  |  |  |  |  |  | 
Cc1nc(-c2ccc(Cl)cc2)cc2c1C(=O)c1ccccc1C2=O | 42 | 68 | 100 |  |  |  |  |  |  |  |  |  |  | 
COc1ccc(OC)c(-c2cc3c(c(C)n2)C(=O)c2ccccc2C3=O)c1 | < 10 | 35 | 86 |  |  |  |  |  |  |  |  |  |  | 
Cc1ccc(-c2cc3c(c(C)n2)C(=O)c2ccccc2C3=O)cc1 | 54 | 63 | 99 |  |  |  |  |  |  |  |  |  |  | 
Cc1nc(C(C)C)cc2c1C(=O)c1ccccc1C2=O | < 10 | 24 | 54 |  |  |  |  |  |  |  |  |  |  | 
Cc1nc(C(C)(C)C)cc2c1C(=O)c1ccccc1C2=O | < 10 | 18 | 51 |  |  |  |  |  |  |  |  |  |  | 
CN(C)/C=C/c1nc(-c2ccccc2)cc2c1C(=O)c1ccccc1C2=O | 45 | 100 | 100 | 8.65 | 4.89 | 3.68 | 13.4 | 34.6 | 49.5 | 46.9 | 24.4 | 0.52 | 1.4 (≈ 0.496 µg/mL) | 

SMILES | inhibition of growth at 0.1 µM [1] [%] | inhibition of growth at 1 µM [2] [%] | inhibition of growth at 10 µM [3] [%] | GI50 (Mycobacterium ulcerans) [µM] | GI50 [4] [µM] | GI50 [5] [µM] | inhibition of growth at 0.5 µM [6] [%] | inhibition of growth at 1 µM [7] [%] | inhibition of growth at 2 µM [8] [%] | selectivity ratio [9] | IC50 [10] [µM] | GI50 [11] [µM] | MIC90 [12] [µM] | MIC [13] [µg/mL]
CN(C)/C=C/c1nc(-c2ccc(F)cc2)cc2c1C(=O)c1ccccc1C2=O | 35 | 92 | 100 | 7.49 | 3.65 | 3.23 | 10.2 | 27.3 | 60.5 | 91 | 37.3 | 0.41 | 0.88 (≈ 0.328 µg/mL) | 
CN(C)/C=C/c1nc(-c2ccc(Cl)cc2)cc2c1C(=O)c1ccccc1C2=O | 34 | 91 | 100 | 7.69 | 3.88 | 3.95 | 19.8 | 35.6 | 54.4 | 34.2 | 18.8 | 0.55 | 1.1 (≈ 0.428 µg/mL) | 
COc1ccc(OC)c(-c2cc3c(c(/C=C/N(C)C)n2)C(=O)c2ccccc2C3=O)c1 | 35 | 47 | 87 |  |  |  |  |  |  |  |  |  |  | 
Cc1ccc(-c2cc3c(c(/C=C/N(C)C)n2)C(=O)c2ccccc2C3=O)cc1 | 39 | 100 | 100 | 8.59 | 3.69 | 4.83 | 15.9 | 36.2 | 48.7 | 40.4 | 27.9 | 0.69 | 1.5 (≈ 0.553 µg/mL) | 
CN(C)/C=C/c1nc(C(C)(C)C)cc2c1C(=O)c1ccccc1C2=O | 21 | 53 | 73 |  |  |  |  |  |  |  |  |  |  | 
O=C1c2ccccc2-c2nccc3nc(-c4ccccc4)cc1c23 | 67 | 95 | 100 | 10.6 | 4.22 | 3.21 | 14.6 | 32.6 | 48.2 | 39.1 | 21.5 | 0.55 | 1.2 (≈ 0.37 µg/mL) | 
O=C1c2ccccc2-c2nccc3nc(-c4ccc(F)cc4)cc1c23 | 53 | 100 | 100 | 9.23 | 3.98 | 3.56 | 15.3 | 30.2 | 65.5 | > 72.4 | > 50 | 0.69 | 1.5 (≈ 0.489 µg/mL) | 
O=C1c2ccccc2-c2nccc3nc(-c4ccc(Cl)cc4)cc1c23 | 77 | 99 | 99 |  |  |  | 2.27 | 20.3 | 44.2 | > 69.4 | > 50 | 0.72 | 1.85 (≈ 0.634 µg/mL) | 
COc1ccc(OC)c(-c2cc3c4c(nccc4n2)-c2ccccc2C3=O)c1 | 39 | 75 | 87 |  |  |  |  |  |  |  |  |  |  | 
Cc1ccc(-c2cc3c4c(nccc4n2)-c2ccccc2C3=O)cc1 | 73 | 100 | 100 |  |  |  | 7 | 34.6 | 47.2 | 16.6 | 7.14 | 0.43 | 1.31 (≈ 0.422 µg/mL) | 
CC(C)(C)c1ccc(-c2cc3c4c(nccc4n2)-c2ccccc2C3=O)cc1 | 32 | 41 | 73 |  |  |  |  |  |  |  |  |  |  | 
CCc1ccnc2c1C(=O)c1ccccc1C2=O |  |  |  |  |  |  |  |  |  |  |  |  |  | 12.5 (≈ 52.7 µM)
O=C1c2ccccc2-c2nccc3c2c1nc1ccccc13 [BENZOSAMPANGINE] |  |  |  |  |  |  |  |  |  |  |  |  |  | 0.39 (≈ 1.38 µM)
Cc1ccnc2c1C(=O)c1ccccc1C2=O [CLEISTOPHOLINE] |  |  |  |  |  |  |  |  |  |  |  |  |  | 12.5 (≈ 56 µM)
NNC(=O)c1ccncc1 [ISONIAZID] | 99 | 100 | 100 |  |  |  | 76.4 | 92.8 | 97.3 |  |  | 0.01 | 0.09 (≈ 0.0123 µg/mL) | 

Source: ChEMBL document CHEMBL2434878, “Synthesis and antimycobacterial activity of analogues of the bioactive natural products sampangine and cleistopholine” (Eur J Med Chem, 2013)
